Assay results published in ChEMBL document CHEMBL1136796 (J Med Chem, 2003).

Assays:
K562 = experiment: In vitro inhibitory concentration against human chronic myelogenous leukemia K562 cell growth; assay type: functional, cell-based
Tubulin [1] = molecular target: T1, Tubulin (Sus scrofa, UniProt P02554+P02550); experiment: In vitro inhibition of maximum porcine tubulin assembly rate after 20 min at 37 degrees C; assay type: functional
NCI-H460 [2] = experiment: Tested for induction of cellular death in Human lung H-460 tumor cell line in Propidium Iodide Monolayer Assay; assay type: functional, cell-based
Outline: (§1)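 Propidium iodide monolayer assay: cells seeded at 1 × 10^5 or 5 × 10^4 cells/mL, 24 h recovery, drug in triplicate for 3–6 days by doubling time; PI 25 μg/mL added, fluorescence (ex 530/em 620 nm) read before and after freezing at −18 °C for 24 h; viable cells from the difference; % T/C versus concentration.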

LXFL 529 = experiment: Tested for induction of cellular death in Human lung LXF 529L tumor cell line in Propidium Iodide Monolayer Assay; assay type: functional, cell-based; outline: as §1
MAXF401 cell line = experiment: Tested for induction of cellular death in Human breast 401NL tumor cell line in Propidium Iodide Monolayer Assay; assay type: functional, cell-based; outline: as §1
RXF 944 = experiment: Tested for induction of cellular death in Human renal RXF 944L tumor cell line in Propidium Iodide Monolayer Assay; assay type: functional, cell-based; outline: as §1
[3] = test system: Lung LXF 629L tumor cell line; experiment: Tested for induction of cellular death in Human lung LXF 629L tumor cell line in Propidium Iodide Monolayer Assay; assay type: functional, cell-based; outline: as §1
RKO [4] = experiment: Cytotoxic activity against human colon adenocarcinoma RKO cells with ectopic inducible expression of cyclin-dependent kinase inhibitor p27kip1; assay type: functional, cell-based
RKO [5] = experiment: Cytotoxic activity against human colon adenocarcinoma RKO cells without ectopic inducible expression of cyclin-dependent kinase inhibitor p27kip1; assay type: functional, cell-based
NCI-H460 [6] = experiment: Cytotoxic activity against cellular metabolic activity of Lung NCI-H460 tumor cell line using XTT proliferation assay after incubation with the compound for 48 h; assay type: functional, cell-based; conditions: Homo sapiens, NCI-H460, 48 h
Outline: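 NCI-H460 human lung tumor cells seeded at 1 × 10^3 cells/well in microtiter plates and exposed to a range of compound concentrations for 48 h. Proliferation read as cellular metabolic activity by XTT. At least two replicates (n = 2); IC50 obtained from dose–response curves by nonlinear regression.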

SK-OV-3 = experiment: Cytotoxic activity against cellular metabolic activity of Ovary SKOV3 tumor cell line using XTT proliferation assay after incubation with the compound for 48 h; assay type: functional, cell-based; conditions: Homo sapiens, SK-OV-3, 48 h
P388 (Mus musculus) = experiment: Antiproliferative activity against P388 tumor cell line
P388/ADR = experiment: Antiproliferative activity against P388 phenotype P388 ADR tumor cell line; assay type: functional, cell-based; conditions: Mus musculus
SF-268 [7] = experiment: Cytotoxic activity against cellular metabolic activity of Glioma SF-268 tumor cell line using XTT proliferation assay after incubation with the compound for 48 h; assay type: functional, cell-based; conditions: Homo sapiens, SF-268, 48 h
HeLa (Homo sapiens) = experiment: Effective concentration required to arrest propidium iodide stained KB/HeLa cells in G2/M phase
L1210 [8] = experiment: Antiproliferative activity against L1210 phenotype L1210 VCR tumor cell line; assay type: functional, cell-based; conditions: Mus musculus
LT12 tumor cell line [9] = experiment: Antiproliferative activity against LT12 tumor cell line; assay type: functional, cell-based; conditions: Rattus norvegicus
KB = experiment: Cytotoxic activity against cellular metabolic activity of Cervix KB/HeLa tumor cell line using XTT proliferation assay after incubation with the compound for 48 h; assay type: functional, cell-based; conditions: Homo sapiens
LT12 tumor cell line [10] = experiment: Antiproliferative activity against LT12 phenotype LT12 MDR tumor cell line; assay type: functional, cell-based; conditions: Rattus norvegicus
L1210 [11] = experiment: Antiproliferative activity against L1210 tumor cell line; assay type: functional, cell-based; conditions: Mus musculus
MCF7 = experiment: Tested for induction of cellular death in Human breast MCF-7 tumor cell line in Propidium Iodide Monolayer Assay; assay type: functional, cell-based; outline: as §1
Sus scrofa [12] = species: Sus scrofa; experiment: In vitro inhibitory concentration against tubulin assembly; assay type: functional
SF-268 [13] = experiment: Tested for induction of cellular death in Human ZNS SF-268 tumor cell line in Propidium Iodide Monolayer Assay; assay type: functional, cell-based; outline: as §1
Tubulin [14] = molecular target: T1, Tubulin; experiment: In vitro inhibitory concentration required to displace [3H]colchicine from its binding site on Tubulin; assay type: protein assay
Outline: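 Streptavidin-coated yttrium SPA beads were then added and bound radioactivity measured by scintillation counting. IC50 was derived by nonlinear regression.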

Sus scrofa [15] = species: Sus scrofa; experiment: Concentration required to inhibit Microtubule assembly compared to colchicine using EM studies; assay type: functional

## COc1ccc(/C=C\c2cc(OC)c(OC)c(OC)c2)cc1O [COMBRETASTATIN A4]
K562
  IC50: 20 nM

## COc1cc(CC2c3ccccc3C(=O)c3ccccc32)cc(OC)c1
Tubulin [1]
  IC50: 10000 nM

## COc1cccc2c1C(=O)c1c(O)c3c(c(O)c1C2=O)C[C@@](O)(C(=O)CO)C[C@@H]3O[C@H]1C[C@H](N)[C@H](O)[C@H](C)O1 [DOXORUBICIN]
NCI-H460 [2]
  IC50: 1720 nM
LXFL 529
  IC50: 30 nM
MAXF401 cell line
  IC50: 10 nM
RXF 944
  IC50: 60 nM
K562
  IC50: 10 nM
[3]
  IC50: 70 nM

## COC(=O)Nc1nc2cc(C(=O)c3cccs3)ccc2[nH]1 [NOCODAZOLE]
RKO [4]
  IC50: > 10000 nM
RKO [5]
  IC50: 110 nM
NCI-H460 [6]
  IC50: 150 nM
SK-OV-3
  IC50: 170 nM
P388 (Mus musculus)
  IC50: 70 nM
P388/ADR
  IC50: 50 nM
SF-268 [7]
  IC50: 300 nM
HeLa (Homo sapiens)
  EC50: 82 nM
L1210 [8]
  IC50: 70 nM
LT12 tumor cell line [9]
  IC50: 300 nM
KB
  IC50: 140 nM
LT12 tumor cell line [10]
  IC50: 50 nM
L1210 [11]
  IC50: 60 nM

## COc1ccc(CC2c3ccccc3C(=O)c3ccccc32)cc1
Tubulin [1]
  IC50: 2600 nM
K562
  IC50: 25000 nM

## COc1ccc(C=C2c3ccccc3C(=O)c3ccccc32)cc1
NCI-H460 [2]
  IC50: 500 nM
LXFL 529
  IC50: 260 nM
MCF7
  IC50: 560 nM
MAXF401 cell line
  IC50: 300 nM
RXF 944
  IC50: 700 nM
Tubulin [1]
  IC50: 760 nM
Sus scrofa [12]
  IC50: < 1000 nM
K562
  IC50: 60 nM
[3]
  IC50: 130 nM
SF-268 [13]
  IC50: 890 nM

## COc1cc(C=C2c3ccccc3C(=O)c3ccccc32)cc(OC)c1O
NCI-H460 [2]
  IC50: 3090 nM
LXFL 529
  IC50: 7490 nM
MCF7
  IC50: 4130 nM
MAXF401 cell line
  IC50: 240 nM
RXF 944
  IC50: 150 nM
Tubulin [1]
  IC50: 630 nM
Sus scrofa [12]
  IC50: < 1000 nM
K562
  IC50: 170 nM
[3]
  IC50: 720 nM
SF-268 [13]
  IC50: 620 nM

## COc1ccc(CC2c3ccccc3C(=O)c3ccccc32)cc1OC(=O)c1ccccc1
Tubulin [1]
  IC50: > 10000 nM

## COc1cc(CC2c3ccccc3C(=O)c3ccccc32)cc(OC)c1OC
Tubulin [1]
  IC50: > 10000 nM
K562
  IC50: > 80000 nM

## COc1ccc(C=C2c3ccccc3C(=O)c3ccccc32)cc1O
NCI-H460 [2]
  IC50: < 10 nM
RKO [4]
  IC50: > 9000 nM
LXFL 529
  IC50: 520 nM
MCF7
  IC50: < 10 nM
RKO [5]
  IC50: 60 nM
MAXF401 cell line
  IC50: < 10 nM
Tubulin [14]
  IC50: 370 nM
RXF 944
  IC50: < 10 nM
NCI-H460 [6]
  IC50: 70 nM
SK-OV-3
  IC50: 50 nM
P388 (Mus musculus)
  IC50: 160 nM
Tubulin [1]
  IC50: 670 nM
Sus scrofa [12]
  IC50: 670 nM
K562
  IC50: 20 nM
P388/ADR
  IC50: 260 nM
SF-268 [7]
  IC50: 50 nM
HeLa (Homo sapiens)
  EC50: 206 nM
[3]
  IC50: < 10 nM
L1210 [8]
  IC50: 130 nM
LT12 tumor cell line [9]
  IC50: 320 nM
KB
  IC50: 90 nM
LT12 tumor cell line [10]
  IC50: 190 nM
L1210 [11]
  IC50: 140 nM
SF-268 [13]
  IC50: 30 nM
Sus scrofa [15]
  IC50: 700 nM

## O=C1c2ccccc2C(=Cc2ccccc2)c2ccccc21
Tubulin [1]
  IC50: 4400 nM
K562
  IC50: 2000 nM

## COC(=O)c1cc(C=C2c3ccccc3C(=O)c3ccccc32)ccc1O
Tubulin [1]
  IC50: > 10000 nM
K562
  IC50: 1400 nM

## COc1ccc(C=C2c3ccccc3C(=O)c3ccccc32)cc1OC
Tubulin [1]
  IC50: 1700 nM
K562
  IC50: 600 nM

## O=C1c2ccccc2C(=Cc2ccc3c(c2)OCO3)c2ccccc21
K562
  IC50: 900 nM

## COc1cc(C=C2c3ccccc3C(=O)c3ccccc32)cc(OC)c1
Tubulin [1]
  IC50: > 10000 nM
K562
  IC50: 600 nM

## O=C1c2ccccc2C(=Cc2ccc(C(F)(F)F)cc2)c2ccccc21
K562
  IC50: > 20000 nM

## O=C1c2ccccc2C(=Cc2cc(O)c(O)c(O)c2)c2ccccc21
Tubulin [1]
  IC50: > 10000 nM
K562
  IC50: 20000 nM

## CCOC(=O)c1ccc(C=C2c3ccccc3C(=O)c3ccccc32)cc1
K562
  IC50: 700 nM
